In ChEMBL document CHEMBL1275439, “Acquisition of a plasmid-borne blaOXA-58 gene with an upstream IS1008 insertion conferring a high level of carbapenem resistance to Acinetobacter baumannii” (2008):
In brackets after ≈: the same amount, converted by molar mass.

How the values were obtained:
Assay type in all cases: functional
[1] = test system: Acinetobacter baumannii; experiment: Antimicrobial activity against Acinetobacter baumannii Ab290 by broth dilution test
Outline: (§1)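 MICs determined by broth dilution on automated Sensititre susceptibility plates or by agar dilution, interpreted per CLSI guidelines. Carbapenem MICs confirmed by Etest. E. coli ATCC 25922 and P. aeruginosa ATCC 27853 served as quality-control strains. All tests done in duplicate.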

[2] = test system: Acinetobacter baumannii; experiment: Antimicrobial activity against Acinetobacter baumannii ATCC 15151T by broth dilution test; outline: as §1
[3] = test system: Escherichia coli; experiment: Antimicrobial activity against Escherichia coli DH5alpha harboring plasmid containing OXA-58-3 by broth dilution test
[4] = test system: Acinetobacter baumannii; experiment: Antimicrobial activity against Acinetobacter baumannii TVICU53 by broth dilution test
Outline: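 MICs by broth dilution on automated susceptibility plates, or by agar dilution, read and interpreted per CLSI guidelines; carbapenem MICs confirmed by Etest. Clinical isolate tested against a panel of aminoglycosides, β-lactams, β-lactam/inhibitor combinations, carbapenems, ciprofloxacin, chloramphenicol and trimethoprim-sulfamethoxazole. E. coli ATCC 25922 and P. aeruginosa ATCC 27853 run as quality controls. All tests done in duplicate.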

[5] = test system: Acinetobacter baumannii; experiment: Antimicrobial activity against Acinetobacter baumannii Ab290 harboring TVICU53 plasmid by broth dilution test
Outline: (§2)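 Recombinant plasmids were electroporated (2.5 kV, 25 µF) into electrocompetent cells harvested at exponential phase (OD600 0.5–0.7). Cells were recovered in SOC broth at 37°C for 1 h and selected on antibiotics. MICs were then read by Sensititre broth dilution or agar dilution per CLSI, with carbapenems confirmed by Etest. Tests were run in duplicate with ATCC 25922/27853 controls.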

[6] = test system: Escherichia coli; experiment: Antimicrobial activity against Escherichia coli DH5alpha harboring plasmid containing OXA-58-4 by broth dilution test
[7] = test system: Acinetobacter baumannii; experiment: Antimicrobial activity against Acinetobacter baumannii Ab290 containing plasmid harboring OXA-58-4 by broth dilution test; outline: as §2
[8] = test system: Escherichia coli; experiment: Antimicrobial activity against Escherichia coli DH5alpha by broth dilution test
[9] = test system: Acinetobacter baumannii; experiment: Antimicrobial activity against Acinetobacter baumannii Ab290 containing plasmid harboring OXA-58-3 by broth dilution test; outline: as §2
[10] = test system: Acinetobacter baumannii; experiment: Antimicrobial activity against Acinetobacter baumannii ATCC 15151T containing plasmid harboring OXA-58-3 by broth dilution test; outline: as §2

Row | SMILES | MIC [1] [mg/L] | MIC [2] [mg/L] | MIC [3] [mg/L] | MIC [4] [mg/L] | MIC [5] [mg/L] | MIC [6] [mg/L] | MIC [7] [mg/L] | MIC [8] [mg/L] | MIC [9] [mg/L] | MIC [10] [mg/L]
1 | CC1(C)S[C@@H]2[C@H](NC(=O)[C@H](N)c3ccc(O)cc3)C(=O)N2[C@H]1C(=O)O [AMOXICILLIN] | 32 (≈ 87.6 µM) | > 256 | > 256 | > 256 | > 256 | > 256 | > 256 | 8 (≈ 21.9 µM) | > 256 | 
2 | C[C@H]1[C@H](NC(=O)/C(=N\OC(C)(C)C(=O)O)c2csc(N)n2)C(=O)N1S(=O)(=O)O [AZTREONAM] |  | 64 (≈ 147 µM) | < 0.12 | 64 (≈ 147 µM) | 16 (≈ 36.7 µM) |  |  | < 0.12 | 16 (≈ 36.7 µM) | 128 (≈ 294 µM)
3 | Cc1nnc(SCC2=C(C(=O)O)N3C(=O)[C@@H](NC(=O)Cn4cnnn4)[C@H]3SC2)s1 [CEFAZOLIN] | > 128 | > 128 | 8 (≈ 17.6 µM) | > 128 |  |  |  | 4 (≈ 8.8 µM) |  | 
4 | CO/N=C(\C(=O)N[C@@H]1C(=O)N2C(C(=O)O)=C(COC(C)=O)CS[C@H]12)c1csc(N)n1 [CEFOTAXIME] | 8 (≈ 17.6 µM) | 16 (≈ 35.1 µM) |  | 64 (≈ 141 µM) | 8 (≈ 17.6 µM) |  |  | < 0.12 | 8 (≈ 17.6 µM) | 16 (≈ 35.1 µM)
5 | CC(C)(O/N=C(\C(=O)N[C@@H]1C(=O)N2C(C(=O)[O-])=C(C[n+]3ccccc3)CS[C@H]12)c1csc(N)n1)C(=O)O [CEFTAZIDIME] | 4 (≈ 7.32 µM) | 8 (≈ 14.6 µM) | < 0.12 | 128 (≈ 234 µM) | 4 (≈ 7.32 µM) |  |  | < 0.12 | 4 (≈ 7.32 µM) | 8 (≈ 14.6 µM)
6 | CO/N=C(\C(=O)N[C@@H]1C(=O)N2C(C(=O)O)=C(COC(N)=O)CS[C@H]12)c1ccco1 [CEFUROXIME] | 32 (≈ 75.4 µM) | > 128 | 4 (≈ 9.43 µM) | > 128 | 32 (≈ 75.4 µM) |  |  | 4 (≈ 9.43 µM) | 32 (≈ 75.4 µM) | 
7 | C[C@@H](O)[C@H]1C(=O)N2C(C(=O)O)=C(SCCNC=N)C[C@H]12 [IMIPENEM ANHYDROUS] | 0.25 (≈ 0.835 µM) | 0.5 (≈ 1.67 µM) | 2 (≈ 6.68 µM) | 64 (≈ 214 µM) | 32 (≈ 107 µM) | 0.25 (≈ 0.835 µM) | 1 (≈ 3.34 µM) | 0.25 (≈ 0.835 µM) | 64 (≈ 214 µM) | 32 (≈ 107 µM)
8 | C[C@@H](O)[C@H]1C(=O)N2C(C(=O)O)=C(S[C@@H]3CN[C@H](C(=O)N(C)C)C3)[C@H](C)[C@H]12 [MEROPENEM] | 0.25 (≈ 0.652 µM) | 0.5 (≈ 1.3 µM) |  | 16 (≈ 41.7 µM) | 16 (≈ 41.7 µM) |  | 0.5 (≈ 1.3 µM) | < 0.25 | 16 (≈ 41.7 µM) | 32 (≈ 83.4 µM)
9 | CC1(C)S[C@@H]2[C@H](NC(=O)[C@H](C(=O)O)c3ccsc3)C(=O)N2[C@H]1C(=O)O [TICARCILLIN] | 16 (≈ 41.6 µM) | 8 (≈ 20.8 µM) | > 1020 | > 1020 | > 1020 | 256 (≈ 666 µM) | 256 (≈ 666 µM) | 8 (≈ 20.8 µM) | > 1020 | > 1020
